Test results from ChEMBL document CHEMBL4513216, “Probing the Open Global Health Chemical Diversity Library for Multistage-Active Starting Points for Next-Generation Antimalarials” (ACS Infect Dis, 2020).

Assay: Toxicity liver stage against HepG2, at 10uM
Assay type: cell-based
Set-up: test concentration 10 uM, cell line HepG2-A16-CD81EGFP
Conditions: human, HepG2-A16-CD81EGFP cells; read-out: INHIBITION
Method in brief: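 Uninfected HepG2-A16-CD81EGFP cells, 3 × 10^3 per well, 1536-well, plated on prespotted compound at 10 μM final, parasite-free screening media added to match infected plates; puromycin 10 μM positive, DMSO 0.5% negative; run in parallel with 48 h PbLuc assay at 37 °C, 5% CO2; viability by CellTiter-Glo luminescence, normalized to controls.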

O=C(NCc1ccc(F)cc1)N1CCC(C2OCCO2)CC1
cytotoxicity at 10 µM: -2.39%

COCc1noc(-c2ccc(N(C)Cc3ccc(C)o3)nc2)n1
cytotoxicity at 10 µM: -3.7%

CS(=O)(=O)Nc1ccc2c(c1)NC(=O)CC2c1cnn2cccnc12 (stereo not given)
cytotoxicity at 10 µM: -1.77%

CN1CCN(Cc2c(Cl)ccc(O)c2Cl)CC1C(=O)O (stereo not given)
cytotoxicity at 10 µM: 9.46%

CCc1cnc(NCCCOC2CCCC2)nc1
cytotoxicity at 10 µM: -0.0184%

CC(C)(C)c1ncc2c(n1)CN(C(=O)c1ccc3[nH]cnc3c1)C2
cytotoxicity at 10 µM: -2.62%

COCCN1CCN(Cc2nc3c(s2)CCCC3)[C@H]2CS(=O)(=O)C[C@H]21
cytotoxicity at 10 µM: 6.81%

Cc1nc(N(C)CCCc2nccn2C)c2nc(C)oc2n1
cytotoxicity at 10 µM: 5.82%

Cc1ncc(CC(=O)N2CCCC(COc3ccc(F)cc3)C2)c(=O)[nH]1 (stereo not given)
cytotoxicity at 10 µM: -142%

O=C(C1CNCCN1C(=O)CCOc1ccccc1)N1CCCC1 (stereo not given)
cytotoxicity at 10 µM: -7.42%

CCc1nc2c(c(N3CCOCC3)n1)CCN(C(=O)N1CCCC1)CC2
cytotoxicity at 10 µM: 7.6%

c1cc(N2CCC(c3nnc(Cn4ccnc4)n3C3CC3)CC2)ccn1
cytotoxicity at 10 µM: -4.31%

COc1nc(C)c(C(=O)N2CCN(c3ncccc3C)CC2)s1
cytotoxicity at 10 µM: 2.87%

Cc1noc(C)c1CN1CC2(CCN(Cc3c[nH]cn3)CC2)CC1=O
cytotoxicity at 10 µM: 8.62%

COc1ccc(CN2CCCC2)cc1Oc1ccc2c(c1)CC(CN)O2 (stereo not given)
cytotoxicity at 10 µM: -10.5%

N#CC1(C(=O)N2C[C@H](Nc3ncccn3)[C@@H](C3CC3)C2)CCOCC1
cytotoxicity at 10 µM: 5.44%

CS(=O)(=O)N1CCC(Oc2ccc(C(=O)NCCC(N)=O)cc2Cl)CC1
cytotoxicity at 10 µM: -1.28%

O=c1cc(N2CCCCC2)cnn1Cc1noc(C2CCCO2)n1 (stereo not given)
cytotoxicity at 10 µM: -47.1%

COc1cccc2c1OCC(C(=O)N1CCC(N3CCSCC3)CC1)C2 (stereo not given)
cytotoxicity at 10 µM: 2.24%

COc1ccnc(CNc2nc(C)nc(C)c2C)c1
cytotoxicity at 10 µM: -1.7%

CC(C)N1CCCC2(CCN(Cc3nncn3C(C)C)C2)C1=O (stereo not given)
cytotoxicity at 10 µM: -108%

Cc1nn(C)c(C)c1-c1nc2cc(S(=O)(=O)N3CCCC3)ccc2n1C
cytotoxicity at 10 µM: -6.05%

Cc1cc(CN2CCC(CNC(=O)c3cnc(C)nc3C)C2)[nH]n1 (stereo not given)
cytotoxicity at 10 µM: -140%

COc1ccc(F)c(CN2CCC3(CCC(=O)N(CC(N)=O)C3)CC2)c1
cytotoxicity at 10 µM: 12%

NC(=O)CN1CCC(C(=O)N2CCCC(OCc3cccnc3)C2)CC1 (stereo not given)
cytotoxicity at 10 µM: -1.88%

CCC1CN(C(=O)CN2CCN(c3nccc(OC)n3)CC2)CCO1 (stereo not given)
cytotoxicity at 10 µM: -6.21%

Cc1nc(C2CCCN(C(=O)c3ccnc(N(C)C)c3)C2)no1 (stereo not given)
cytotoxicity at 10 µM: -4.77%

CC(C(=O)NC(N)=O)N(C)CCCc1cc(-c2ccccc2)no1 (stereo not given)
cytotoxicity at 10 µM: -8.63%

Cc1noc(C)c1C(=O)N1CCCC(c2cc(C(F)(F)F)[nH]n2)C1 (stereo not given)
cytotoxicity at 10 µM: -0.855%

Cc1cc(NC(=O)CN2CCCC2c2c(C)nn(C)c2Cl)on1 (stereo not given)
cytotoxicity at 10 µM: -0.945%

CCc1nnc2n1CCN(Cc1csc(NC(C)=O)n1)C2
cytotoxicity at 10 µM: -1.45%

Cc1ncc(CN2CCC(N(C)Cc3noc(C4CC4)n3)C2)s1 (stereo not given)
cytotoxicity at 10 µM: -3.16%

CN(Cc1ccco1)C(=O)c1cccc(N2CCCC2=O)c1
cytotoxicity at 10 µM: -4.5%

CCc1nc(C2CCCN2Cc2cc(=O)n(C)c(=O)n2C)no1 (stereo not given)
cytotoxicity at 10 µM: -11.5%

Cc1ccc(NC2CCN(C(=O)COC3CCCC3)CC2)nn1
cytotoxicity at 10 µM: 2.31%

O=C(NCc1ccccc1)NCC(O)c1cccc(F)c1 (stereo not given)
cytotoxicity at 10 µM: -5.09%

CC(NC(=O)Cn1ccc(=O)n(C)c1=O)c1ccccc1F (stereo not given)
cytotoxicity at 10 µM: -10.6%

CC(=O)Nc1nc(C(=O)N2CCCCC2Cn2cccn2)cs1 (stereo not given)
cytotoxicity at 10 µM: -31.4%

Cc1nc(CN(C)C2CCN(Cc3ccc(C(N)=O)cc3)C2)no1 (stereo not given)
cytotoxicity at 10 µM: -12.7%

Cc1nn(C)c(N2CCOCC2)c1CNCc1ccnn1C
cytotoxicity at 10 µM: -1.66%

Cc1nc(CN2CCCN(C(=O)c3c(C)noc3C)CC2)cs1
cytotoxicity at 10 µM: -2.87%

O=C(CS(=O)(=O)c1ccccc1Cl)NC1CCCCNC1=O (stereo not given)
cytotoxicity at 10 µM: -13.2%

COc1ccc(CCC(=O)N2CCCC2Cn2cc(C)cn2)cc1F (stereo not given)
cytotoxicity at 10 µM: 2.36%

CCc1ncc(CN(C)C2CCN(C(C)C)CC2)cn1
cytotoxicity at 10 µM: -3.91%

O=C(N1CCCO1)[C@@]12CCO[C@@H]1CCN(Cc1ccccn1)C2
cytotoxicity at 10 µM: 3.98%

O=C(NCc1cnc2n1CCN(Cc1ccsc1)CC2)C1CCC1
cytotoxicity at 10 µM: -2.53%

CSc1ccc(CNC(c2ccccc2F)c2nccn2C)cc1 (stereo not given)
cytotoxicity at 10 µM: 1.75%

COCCN1CCc2cc(C(=O)N(C)C)c(NCC3CC3)nc2CC1
cytotoxicity at 10 µM: 4.44%

Cc1cccc(CN2CCc3ncnc(N4CCCC4)c3CC2)n1
cytotoxicity at 10 µM: -145%

CC(C)N1CCOCC2(CCCN(C(=O)c3cn(C)cn3)C2)C1 (stereo not given)
cytotoxicity at 10 µM: 1.88%

Cn1cc(CN2C[C@H](Oc3ncccc3F)[C@H]3OCCC[C@H]32)cn1
cytotoxicity at 10 µM: 2.72%

CN(C)C(=O)CN1CCCC2(CCN(c3ccc(C#N)cn3)C2)C1 (stereo not given)
cytotoxicity at 10 µM: 4.01%

CC(C)C(=O)N1CCC[C@]2(C(=O)N(C)C)CN(c3ccccn3)C[C@@H]2C1
cytotoxicity at 10 µM: 30.7%

O=C1[C@@H]2CC[C@@H](CN(Cc3nnc(C4CC4)o3)C2)N1Cc1cscn1
cytotoxicity at 10 µM: 9.57%

CC1CCCCN1S(=O)(=O)NCCNC(=O)c1ncccc1O (stereo not given)
cytotoxicity at 10 µM: 2.34%
